Laboratory results: ChEMBL document CHEMBL1121786, “Studies on position 1 of angiotensin II: effects on affinity and duration of action from alkyl amide substitution” (J Med Chem, 1981)

Key:
Oryctolagus cuniculus [1] = organism: Oryctolagus cuniculus; experiment: In vitro intrinsic activity was determined against rabbit aorta and percent increase in blood pressure was reported; type: functional
Oryctolagus cuniculus [2] = organism: Oryctolagus cuniculus; experiment: In vitro intrinsic activity was determined against rabbit aorta and expressed as alpha E; type: functional
Summary of the method: (§1)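 Isolated aortic tissue in a bath aerated with 95% O2/5% CO2 under 2.0 g initial tension, readjusted during a 60–90 min equilibration with bath fluid changed every 10–15 min. Concentrations are final bath concentrations. Peptides are kept as 1 mg/mL stocks in distilled water at -20 °C for up to 14 days and diluted in 0.9% saline just before use.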

Rattus norvegicus [3] = experiment: In vivo intrinsic activity was determined against rat aorta and percent increase in blood pressure was reported; type: functional
Summary of the method: (§2)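 Male Wistar rats (~250 g) are anesthetized with urethane 1.4 g/kg sc, with jugular vein and carotid artery cannulated. Peptides are diluted in 0.9% saline from 1 mg/mL aqueous stocks and injected intravenously. Arterial blood pressure is recorded through the carotid cannula with a pressure transducer.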

Rattus norvegicus [4] = experiment: In vivo intrinsic activity against rat aorta and value was reported as factor between the hypertensin and the compound; type: functional; summary of the method: as §2
Oryctolagus cuniculus [5] = organism: Oryctolagus cuniculus; experiment: In vitro intrinsic activity against rabbit aorta and value was reported as factor between the hypertensin and the compound; type: functional; summary of the method: as §1
Oryctolagus cuniculus [6] = organism: Oryctolagus cuniculus; experiment: In vitro intrinsic activity was determined against rabbit aorta and expressed as factor F at t1/2; type: functional
Oryctolagus cuniculus [7] = organism: Oryctolagus cuniculus; experiment: In vitro intrinsic activity was determined against rabbit aorta and expressed as factor F at t3/4; type: functional
Oryctolagus cuniculus [8] = organism: Oryctolagus cuniculus; experiment: In vitro intrinsic activity was determined against rabbit aorta and time taken to ralax maximally contracted tissue to 25% was reported; type: functional; parameters: unit not given beside the values
Summary of the method: (§3)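 Aortic strips are held in an aerated (95% O2/5% CO2) bath under 2.0 g tension after a 60–90 min equilibration. At maximal agonist contraction, unbound peptide is removed by several washes and the time for tension to fall back toward the pre-contraction level is recorded. Peptides are diluted in 0.9% saline from 1 mg/mL aqueous stocks immediately before use.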

Oryctolagus cuniculus [9] = organism: Oryctolagus cuniculus; experiment: In vitro intrinsic activity was determined against rabbit aorta and expressed as negative logarithm of half maximal dose; summary of the method: as §1
Oryctolagus cuniculus [10] = organism: Oryctolagus cuniculus; experiment: In vitro intrinsic activity was determined against rabbit aorta and time taken to ralax maximally contracted tissue to 50% was reported; type: functional; summary of the method: as §3

In the case of CC[C@H](C)[C@H](NC(=O)[C@H](Cc1ccc(O)cc1)NC(=O)[C@@H](NC(=O)[C@H](CCCN=C(N)N)NC(=O)[C@@H](N)CC(=O)N(C)C)C(C)C)C(=O)N[C@@H](Cc1c[nH]cn1)C(=O)N1CCC[C@H]1C(=O)N[C@@H](Cc1ccccc1)C(=O)O [listing 1 of 2 here], the “Increase in blood pressure” value (Oryctolagus cuniculus [1]) is reported as 46%, the “Alpha E” value (Oryctolagus cuniculus [2]) is reported as 1 and the “Increase in blood pressure” value (Rattus norvegicus [3]) is reported as 30%. The “Activity Factor” value (Rattus norvegicus [4]) was 3.3, the Activity (Oryctolagus cuniculus [5]) was 2.2 and the F1/2 (Oryctolagus cuniculus [6]) was 1.3. It also gave an F3/4 (Oryctolagus cuniculus [7]) of 2.3 and a T3/4 (Oryctolagus cuniculus [8]) of 20.

For CCCN(CCC)C(=O)C[C@H](N)C(=O)N[C@@H](CCCN=C(N)N)C(=O)N[C@H](C(=O)N[C@@H](Cc1ccc(O)cc1)C(=O)N[C@H](C(=O)N[C@@H](Cc1c[nH]cn1)C(=O)N1CCC[C@H]1C(=O)N[C@@H](Cc1ccccc1)C(=O)O)[C@@H](C)CC)C(C)C [listing 1 of 2 here], the pD2 (Oryctolagus cuniculus [9]) was 6.93.

Compound CC[C@H](C)[C@H](NC(=O)[C@H](Cc1ccc(O)cc1)NC(=O)[C@@H](NC(=O)[C@H](CCCN=C(N)N)NC(=O)[C@@H](N)CC(=O)N(C(C)C)C(C)C)C(C)C)C(=O)N[C@@H](Cc1c[nH]cn1)C(=O)N1CCC[C@@H]1C(=O)N[C@@H](Cc1ccccc1)C(=O)O has a T1/2 (Oryctolagus cuniculus [10]) of 14.3.

Compound CC[C@H](C)[C@H](NC(=O)[C@H](Cc1ccc(O)cc1)NC(=O)[C@@H](NC(=O)[C@H](CCCN=C(N)N)NC(=O)[C@@H](N)CC(=O)N(C)C)C(C)C)C(=O)N[C@@H](Cc1c[nH]cn1)C(=O)N1CCC[C@H]1C(=O)N[C@@H](Cc1ccccc1)C(=O)O [listing 2 of 2 here] has a pD2 (Oryctolagus cuniculus [9]) of 7.39.

With H-NRVYIHPF-OH the “Increase in blood pressure” value (Oryctolagus cuniculus [1]) was 100%, the “Alpha E” value (Oryctolagus cuniculus [2]) was 1 and the pD2 (Oryctolagus cuniculus [9]) was 7.73. The “Increase in blood pressure” value (Rattus norvegicus [3]) was 100%, the “Activity Factor” value (Rattus norvegicus [4]) was 1 and the Activity (Oryctolagus cuniculus [5]) was 1. The T1/2 (Oryctolagus cuniculus [10]) was 5, the F1/2 (Oryctolagus cuniculus [6]) was 1 and the F3/4 (Oryctolagus cuniculus [7]) was 1. The T3/4 (Oryctolagus cuniculus [8]) was 8.7.

With CC[C@H](C)[C@H](NC(=O)[C@H](Cc1ccc(O)cc1)NC(=O)[C@@H](NC(=O)[C@H](CCCN=C(N)N)NC(=O)[C@@H](N)CC(=O)N(C)C)C(C)C)C(=O)N[C@@H](Cc1c[nH]cn1)C(=O)N1CCC[C@@H]1C(=O)N[C@@H](Cc1ccccc1)C(=O)O the T1/2 (Oryctolagus cuniculus [10]) was 6.7.

In the case of CC[C@H](C)[C@H](NC(=O)[C@H](Cc1ccc(O)cc1)NC(=O)[C@@H](NC(=O)[C@H](CCCN=C(N)N)NC(=O)[C@@H](N)CC(=O)N(C(C)C)C(C)C)C(C)C)C(=O)N[C@@H](Cc1c[nH]cn1)C(=O)N1CCC[C@H]1C(=O)N[C@@H](Cc1ccccc1)C(=O)O [listing 1 of 2 here], the pD2 (Oryctolagus cuniculus [9]) is reported as 6.69.

For CC[C@H](C)[C@H](NC(=O)[C@H](Cc1ccc(O)cc1)NC(=O)[C@@H](NC(=O)[C@H](CCCN=C(N)N)NC(=O)[C@@H](N)CC(=O)N(C(C)C)C(C)C)C(C)C)C(=O)N[C@@H](Cc1c[nH]cn1)C(=O)N1CCC[C@H]1C(=O)N[C@@H](Cc1ccccc1)C(=O)O [listing 2 of 2 here], the “Increase in blood pressure” value (Oryctolagus cuniculus [1]) was 9%, the “Alpha E” value (Oryctolagus cuniculus [2]) was 1 and the “Increase in blood pressure” value (Rattus norvegicus [3]) was 7%. The “Activity Factor” value (Rattus norvegicus [4]) was 14.3, the Activity (Oryctolagus cuniculus [5]) was 11 and the F1/2 (Oryctolagus cuniculus [6]) was 2.9. The F3/4 (Oryctolagus cuniculus [7]) was 4.2 and the T3/4 (Oryctolagus cuniculus [8]) was 36.7.

For CCCN(CCC)C(=O)C[C@H](N)C(=O)N[C@@H](CCCN=C(N)N)C(=O)N[C@H](C(=O)N[C@@H](Cc1ccc(O)cc1)C(=O)N[C@H](C(=O)N[C@@H](Cc1c[nH]cn1)C(=O)N1CCC[C@H]1C(=O)N[C@@H](Cc1ccccc1)C(=O)O)[C@@H](C)CC)C(C)C [listing 2 of 2 here], the “Increase in blood pressure” value (Oryctolagus cuniculus [1]) was 16%, the “Alpha E” value (Oryctolagus cuniculus [2]) was 1 and the “Increase in blood pressure” value (Rattus norvegicus [3]) was 9%. The “Activity Factor” value (Rattus norvegicus [4]) was 11.1, the Activity (Oryctolagus cuniculus [5]) was 6.3 and the F1/2 (Oryctolagus cuniculus [6]) was 3.7. It also gave an F3/4 (Oryctolagus cuniculus [7]) of 5.1 and a T3/4 (Oryctolagus cuniculus [8]) of 44.

CCCN(CCC)C(=O)C[C@H](N)C(=O)N[C@@H](CCCN=C(N)N)C(=O)N[C@H](C(=O)N[C@@H](Cc1ccc(O)cc1)C(=O)N[C@H](C(=O)N[C@@H](Cc1c[nH]cn1)C(=O)N1CCC[C@@H]1C(=O)N[C@@H](Cc1ccccc1)C(=O)O)[C@@H](C)CC)C(C)C showed a T1/2 (Oryctolagus cuniculus [10]) of 18.7.
